Laboratory results published in ChEMBL document CHEMBL5712899, “WDR5 supports colon cancer cells by promoting methylation of H3K4 and suppressing DNA damage” (2018).
Active and inactive are the calls of the source. The rule behind the calls is not given here.

What was measured:
SW-620 [1] = experiment: Cytotoxicity against human SW620 cells assessed as reduction in cell viability at 10 uM for 72 hrs by Alamar Blue assay relative to control; format: functional
Method in brief: (§1)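 Cells grown in DMEM with 10% FBS and treated 72 h with compound diluted 1:1000 from 10 mM DMSO stock (final 0.1% DMSO, vehicle control). alamarBlue added at 100 μL per mL medium for 1–3 h at 37 °C, then fluorescence read. Values background-subtracted against cell-free wells and normalized to control set to 1. Shown ± SD; unpaired two-sided t-test.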

SW-620 [2] = experiment: Cell cycle arrest in human SW620 cells assessed as increase in G1-phase cell population at 10 uM measured after 48 hrs by propidium iodide staining based flow cytometry; format: functional
Method in brief: (§2)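 Fixed overnight at −20 °C in ice-cold 70% ethanol after collecting adherent and nonadherent cells. Rehydrated in PBS for 15 min at 37 °C, then PI-stained for 8–15 h. Read on an LSR II flow cytometer with cell-cycle modelling for phase percentages. Compound added from 10 mM DMSO stock diluted 1:1000 into pre-warmed medium (0.1% DMSO vehicle control). Unpaired two-sided t-test.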

SW-620 [3] = experiment: Induction of apoptosis in human SW620 cells assessed as necrotic cells at 10 uM measured after 48 hrs by Annexin V/Propidium iodide staining based flow cytometry (reference value: 0.87%); format: functional
LoVo [4] = experiment: Inhibition of colony formation in human LoVo cells assessed as decrease in colony size at 10 uM incubated for 10 to 14 days; format: functional, cell-based; details: time 10-14 day
Method in brief: (§3)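 Colony assay in 24-well plates with compound for 10–14 days, diluted from 10 mM DMSO stock to a final 0.1% DMSO (vehicle control). Colony number and average colony size quantified per line. Unpaired two-sided t-test.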

SW480 = experiment: Inhibition of colony formation in human SW480 cells assessed as decrease in number of colonies at 10 uM incubated for 10 to 14 days; format: functional, cell-based; details: time 10-14 day; method in brief: as §3
HCT-116 [5] = experiment: Cytotoxicity against human HCT-116 cells assessed as decrease in cell viability at 10 uM for 72 hrs by Alamar Blue assay; format: functional, cell-based; method in brief: as §1
HCT-116 [6] = experiment: Induction of apoptosis in human HCT-116 cells assessed as necrotic cells at 10 uM measured after 48 hrs by Annexin V/Propidium iodide staining based flow cytometry (reference value: 0.67%); format: functional
SW-620 [7] = experiment: Inhibition of colony formation in human SW620 cells assessed as decrease in colony size at 10 uM incubated for 10 to 14 days; format: functional, cell-based; details: time 10-14 day; method in brief: as §3
SW-620 [8] = experiment: Inhibition of colony formation in human SW620 cells assessed as decrease in number of colonies at 10 uM incubated for 10 to 14 days; format: functional, cell-based; details: time 10-14 day; method in brief: as §3
RKO [9] = experiment: Inhibition of colony formation in human RKO cells assessed as decrease in number of colonies at 10 uM incubated for 10 to 14 days; format: functional, cell-based; details: time 10-14 day; method in brief: as §3
RKO [10] = experiment: Cytotoxicity against human RKO cells assessed as decrease in cell viability at 10 uM measured after 72 hrs by Alamar Blue assay; format: functional, cell-based; method in brief: as §1
[11] = Inhibition of RBBP5 interaction with flag-tagged human WDR5 expressed in HEK293T cells assessed as endogenous RBBP5 level at 10 uM measured after 5 hrs by co-immunoprecipitation assay relative to control; set-up: scale not given: the % may be the effect or the level left; details: condition malignant colon neoplasm
RKO [12] = experiment: Induction of apoptosis in human RKO cells assessed as viable cells at 10 uM measured after 48 hrs by Annexin V/Propidium iodide staining based flow cytometry (Rvb =76.1%); format: functional; details: read-out: Activity
T84 [13] = experiment: Cytotoxicity against human T84 cells assessed as reduction in cell viability at 10 uM for 72 hrs by Alamar Blue assay relative to control; format: functional; method in brief: as §1
RKO [14] = experiment: Cell cycle arrest in human RKO cells assessed as increase in G1-phase cell population at 10 uM measured after 48 hrs by propidium iodide staining based flow cytometry; format: functional; method in brief: as §2
T84 [15] = experiment: Inhibition of colony formation in human T84 cells assessed as decrease in colony size at 10 uM incubated for 10 to 14 days; format: functional, cell-based; details: time 10-14 day; method in brief: as §3
SW-620 [16] = experiment: Induction of apoptosis in human SW620 cells assessed as viable cells at 10 uM measured after 48 hrs by Annexin V/Propidium iodide staining based flow cytometry (Rvb =84.8%); format: functional; details: read-out: Activity
RKO [17] = experiment: Induction of apoptosis in human RKO cells assessed as necrotic cells at 10 uM measured after 48 hrs by Annexin V/Propidium iodide staining based flow cytometry (reference value: 0.54%); format: functional
HCT-116 [18] = experiment: Induction of apoptosis in human HCT-116 cells assessed as viable cells at 10 uM measured after 48 hrs by Annexin V/Propidium iodide staining based flow cytometry (reference value: 62.7%); format: functional; details: read-out: Activity
HCT-116 [19] = experiment: Induction of apoptosis in human HCT-116 cells assessed as early apoptotic cells at 10 uM measured after 48 hrs by Annexin V/Propidium iodide staining based flow cytometry (reference value: 19.4%); format: functional
T84 [20] = experiment: Inhibition of colony formation in human T84 cells assessed as decrease in number of colonies at 10 uM incubated for 10 to 14 days; format: functional, cell-based; details: time 10-14 day; method in brief: as §3
SW-620 [21] = experiment: Induction of apoptosis in human SW620 cells assessed as early apoptotic cells at 10 uM measured after 48 hrs by Annexin V/Propidium iodide staining based flow cytometry (reference value: 4.03%); format: functional
HCT-116 [22] = experiment: Inhibition of colony formation in human HCT-116 cells assessed as decrease in colony size at 10 uM incubated for 10 to 14 days; format: functional, cell-based; details: time 10-14 day; method in brief: as §3
RKO [23] = experiment: Induction of apoptosis in human RKO cells assessed as early apoptotic cells at 10 uM measured after 48 hrs by Annexin V/Propidium iodide staining based flow cytometry (reference value: 16.7%); format: functional
HCT-116 [24] = experiment: Induction of apoptosis in human HCT-116 cells assessed as late apoptotic cells at 10 uM measured after 48 hrs by Annexin V/Propidium iodide staining based flow cytometry (reference value: 17.2%); format: functional
SW-620 [25] = experiment: Induction of apoptosis in human SW620 cells assessed as late apoptotic cells at 10 uM measured after 48 hrs by Annexin V/Propidium iodide staining based flow cytometry (reference value: 10.3%); format: functional
RKO [26] = experiment: Induction of apoptosis in human RKO cells assessed as late apoptotic cells at 10 uM measured after 48 hrs by Annexin V/Propidium iodide staining based flow cytometry (reference value: 6.58%); format: functional
LoVo [27] = experiment: Inhibition of colony formation in human LoVo cells assessed as decrease in number of colonies at 10 uM incubated for 10 to 14 days; format: functional, cell-based; details: time 10-14 day; method in brief: as §3
RKO [28] = experiment: Inhibition of colony formation in human RKO cells assessed as decrease in colony size at 10 uM incubated for 10 to 14 days; format: functional, cell-based; details: time 10-14 day; method in brief: as §3

SMILES: CN1CCN(c2ccc(-c3cccc(CN4CCOCC4)c3)cc2NC(=O)c2c[nH]c(=O)cc2C(F)(F)F)CC1
- Activity (SW-620 [1]): 50%
- Activity (SW-620 [2]): Active
- Activity (SW-620 [3]): 0.43%
- inhibition (LoVo [4]): inactive
- inhibition (SW480): Active
- Activity (HCT-116 [5]): Active
- Activity (HCT-116 [6]): 1.36%
- inhibition (SW-620 [7]): Active
- inhibition (SW-620 [8]): Active
- inhibition (RKO [9]): Active
- Activity (RKO [10]): Active
- Activity [11]: <20%
- viability at 10 µM (RKO [12]): 68.5%
- Activity (T84 [13]): 50%
- Activity (RKO [14]): Active
- inhibition (T84 [15]): Active
- viability at 10 µM (SW-620 [16]): 81.3%
- Activity (RKO [17]): 0.18%
- viability at 10 µM (HCT-116 [18]): 46.1%
- Activity (HCT-116 [19]): 22.2%
- inhibition (T84 [20]): Active
- Activity (SW-620 [21]): 8.01%
- inhibition (HCT-116 [22]): Active
- Activity (RKO [23]): 27%
- Activity (HCT-116 [24]): 30.4%
- Activity (SW-620 [25]): 10.3%
- Activity (RKO [26]): 4.3%
- inhibition (LoVo [27]): inactive
- inhibition (RKO [28]): inactive
